Screens deposited in PubChem by The Scripps Research Institute Molecular Screening Center.
Sampled rows, rich in hits. Any-hit rate of the full collection: about 4.6%.
CHO parental Ca: counter-screen: ATP calcium response change in parental CHO cells; parental CHO-K1, ATP-induced calcium, Fluo-8 fluorescence; inhibition, % at 5.6 µM; hit rate 0.63% among 330,000;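 active = inhibition above that plate's mean sample inhibition plus 3 SD, cut at about 26% in these data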;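 note: 0% = ATP-challenged DMSO wells and 100% = DMSO wells without ATP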
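Test system: parental CHO cells; detection: calcium-sensitive Fluo-8 fluorescence; evaluation: percent inhibition of calcium signal; also added: ATP as calcium-mobilizing challenge; repeats: one well per compound; control set: ATP-challenged DMSO wells low, unchallenged DMSO wells high; compound: single nominal dose of 5.6 µM per compound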
OX1R antag-1: antagonists of human orexin 1 receptor (OX1R); O43613; OX1R-expressing cells, FRET antagonist read-out; inhibition, % at 6.6 µM; hit rate 1.8% among 330,000; AID 485270; in the data active = inhibition mostly above about 38%, no sharp cut-off; inactive = mostly below about 40%;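 note: 0% = agonist challenge alone and 100% = reference antagonist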
Target sequence (O43613 whole entry, looked up): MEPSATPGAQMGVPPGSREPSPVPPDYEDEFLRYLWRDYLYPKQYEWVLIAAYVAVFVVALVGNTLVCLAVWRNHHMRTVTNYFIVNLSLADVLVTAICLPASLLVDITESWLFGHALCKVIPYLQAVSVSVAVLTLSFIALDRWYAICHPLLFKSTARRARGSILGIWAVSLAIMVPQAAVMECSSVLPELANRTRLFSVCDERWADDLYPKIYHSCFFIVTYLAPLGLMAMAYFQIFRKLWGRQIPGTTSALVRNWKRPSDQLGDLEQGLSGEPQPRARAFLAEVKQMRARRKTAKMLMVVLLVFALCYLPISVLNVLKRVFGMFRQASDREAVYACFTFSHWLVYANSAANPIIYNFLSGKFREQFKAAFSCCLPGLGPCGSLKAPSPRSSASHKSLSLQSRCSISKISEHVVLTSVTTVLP
TAAR1 antag: antagonists of human TAAR1; hit rate 1.5% among 360,000; CHO RD-HGA16 TAAR1, Fluo-8 calcium fluorescence, antagonist; AID 624466; Q96RJ0; inhibition, % at 3 µM;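 active = inhibition above a per-plate cutoff, the mean inhibition of test compounds on that plate plus 3 SD, cut at about 49% in these data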;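 note: 0% = DMSO plus EC80 beta-PEA response and 100% = DMSO alone without agonist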
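Test system – hTAAR1-expressing CHO RD-HGA16 cells, Gα16-coupled · Reagent – β-PEA at EC80 concentration, post-compound challenge · Compound dosing – 3 µM, single point · Timing – 140 s kinetic read after compound, 140 s after agonist · Detection – Fluo-8 intracellular calcium dye fluorescence, real-time kinetic reads · Control set – DMSO and EC80 PEA controls · Repeats – n of 1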
GPR7 antagonist: human neuropeptides B/W receptor 1 antagonism; GPR7-expressing cells, fluorescence antagonist assay; hit rate 1.1% among 290,000; inhibition, % at 4.4 µM; in the data active = inhibition above about 16%, passing the limit was not always enough;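 note: cells stimulated with the agonist NPW; 0% = agonist with vehicle and 100% = vehicle without agonist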
OX1R antag-2: antagonists of human orexin 1 receptor; O43613; CHO/OX1R cells, Fluo-8 calcium fluorescence, orexin A; inhibition, % at 5 µM; hit rate 0.43% among 330,000; AID 434989;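 active = inhibition above its plate's threshold, mean inhibition of all tested compounds on the plate plus 3 SD, cut at about 37% in these data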;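 note: 0% = orexin A challenge wells and 100% = SB-334867-A antagonist wells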
TAAR1 agonist: human TAAR1 agonism; Q96RJ0; CHO RD-HGA16 TAAR1, Fluo-8 calcium fluorescence; vehicle wells 0%, saturating PEA agonist 100%; AID 624467; activation, % at 3 µM; hit rate 0.99% among 360,000;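 active = activation above the mean activation of all test compounds in the run plus 3 SD, cut at about 38% in these data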
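Benchmarks: low control DMSO, high control PEA (EC100); System: CHO RD-HGA16 cells carrying human TAAR1 plus Gα16; Detection: Fluo-8 fluorescence, 5 s baseline then 140 s kinetic read; Schedule: 17-24 h plating, Fluo-8 75 min 37 °C, 30 min RT; Read-out basis: % activation from peak over basal fluorescence ratio, DMSO-to-PEA scaled.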
nonsel antag count: nonselective antagonism, TAAR1 counter-screen. shares compounds with TAAR1 antag. counterscreen cell line, calcium fluorescence, antagonist mode. inhibition, % at 3 µM. hit rate 77% among 2,400. AID 651780; in the data active = inhibition above about 22%;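 note: CHO-Ga16 host cells stimulated with ATP at an EC80 level; 0% = agonist EC80 plus vehicle and 100% = vehicle without agonist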
TAAR1 ant conf: human TAAR1 antagonism, confirmed | shares compounds with TAAR1 antag | TAAR1-expressing cells, fluorescence antagonist read-out | inhibition, % at 3 µM | hit rate 40% among 2,400; in the data active = inhibition above about 49%;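 note: CHO-Ga16 host cells challenged with agonist PEA near its EC80; 0% = agonist at EC80 plus vehicle and 100% = vehicle with no agonist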
Ga16 ag counter: nonselective Ga16 agonist in TAAR1 antagonist counter-screen. shares compounds with TAAR1 antag. activation, % at 3 µM. hit rate 18% among 2,400. Ga16-expressing cells, calcium fluorescence, agonist counterscreen; in the data active = activation above about 12%;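 note: 0% = vehicle wells and 100% = saturating stimulus response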
TAAR1 ag count: counter-screen for human TAAR1 antagonists: TAAR1 agonists; activation, % at 3 µM; AID 651955; hit rate 2% among 2,400; shares compounds with TAAR1 antag; hTAAR1 cell line, fluorescence activation, agonist mode; in the data active = activation above about 37%;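 note: CHO cells stably expressing TAAR1 with calcium dye readout; 0% = DMSO vehicle and 100% = full agonist response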
Numbers without * were called inactive.

What do the screens show for `Cc1ccc(S(=O)(=O)Nc2cccc(C(=O)N3CCN(c4ccccc4O)CC3)c2)cc1F`?
CHO parental Ca: -1.0; OX1R antag-1: 8.8; TAAR1 antag: 61.0*; OX1R antag-2: -25.0; TAAR1 agonist: 19.6; nonsel antag count: 24.3*; TAAR1 ant conf: 41.9; Ga16 ag counter: 9.3; TAAR1 ag count: 9.9

Results for CCCn1cnc2c(=O)oc3ccccc3c21 ?
CHO parental Ca: 11.4; OX1R antag-1: 31.2; TAAR1 antag: 17.2; GPR7 antagonist: -12.1; OX1R antag-2: 3.1; TAAR1 agonist: 4.2

What do the screens show for `c1ccc(CN(Cc2ccccc2)c2nn[nH]n2)cc1`?
CHO parental Ca: -12.6; OX1R antag-1: 11.6; TAAR1 antag: -13.0; GPR7 antagonist: -0.1; OX1R antag-2: -2.3; TAAR1 agonist: 1.4

Results for CCOC(=O)c1ccc(-c2ccc(/C=N/NC(=O)CN(c3ccccc3Br)S(C)(=O)=O)o2)cc1 ?
CHO parental Ca: -0.9; OX1R antag-1: 10.1; TAAR1 antag: 56.8*; GPR7 antagonist: -7.8; OX1R antag-2: -11.3; TAAR1 agonist: 4.5; nonsel antag count: 28.9*; TAAR1 ant conf: 33.2; Ga16 ag counter: 8.0; TAAR1 ag count: 12.1

What do the screens show for `CC(=O)c1cccc(NC(=O)c2cc(-c3ccco3)nc3ccccc23)c1`?
CHO parental Ca: -15.0; OX1R antag-1: 15.8; TAAR1 antag: 62.8*; GPR7 antagonist: -0.3; OX1R antag-2: -19.1; TAAR1 agonist: 13.5; nonsel antag count: 30.7*; TAAR1 ant conf: 49.7*; Ga16 ag counter: 6.7; TAAR1 ag count: 7.1

How did NC(=O)c1cnc(Cc2c[nH]c3ccccc23)c(I)c1 do in these assays?
TAAR1 antag: 10.2; TAAR1 agonist: 2.9

How did N#C/C(=C\c1ccc(-c2ccc(C(=O)O)cc2)o1)C(=O)Nc1ccc(F)cc1 do in these assays?
CHO parental Ca: -5.3; OX1R antag-1: 16.6; TAAR1 antag: 70.1*; GPR7 antagonist: -5.9; OX1R antag-2: -13.8; TAAR1 agonist: 22.0; nonsel antag count: 33.2*; TAAR1 ant conf: 44.8; Ga16 ag counter: 16.6*; TAAR1 ag count: 20.0

Results for CCc1nnc(NC(=O)CSc2nnc(Cc3cc(=O)[nH]c(=O)[nH]3)n2-c2ccc(OC)cc2)s1 ?
CHO parental Ca: 11.7; OX1R antag-1: 16.3; TAAR1 antag: -5.8; GPR7 antagonist: 11.3; OX1R antag-2: -10.8; TAAR1 agonist: 0.6

What do the screens show for `CC(C)c1[nH]nc2c1C(c1ccccc1)N(Cc1ccccc1)C2=O` (centres undefined)?
TAAR1 antag: -2.9; TAAR1 agonist: 6.9

Results for O=C(Oc1ccc(NC2=C(Cl)C(=O)c3ccccc3C2=O)cc1)c1ccc([N+](=O)[O-])cc1 ?
GPR7 antagonist: -7.8

What do the screens show for `N#Cc1ccc(-c2ccc(OCC(=O)NN=Cc3ccncc3)cc2)cc1`?
CHO parental Ca: -9.5; OX1R antag-1: 13.7; TAAR1 antag: 54.3*; OX1R antag-2: -7.5; TAAR1 agonist: 13.6; nonsel antag count: 25.9*; TAAR1 ant conf: 52.7*; Ga16 ag counter: 12.6*; TAAR1 ag count: 14.0

Results for CC(C)CN1CC(=O)N2C(c3ccccc3)c3[nH]c4ccccc4c3C[C@H]2C1=O (some centres undefined) ?
CHO parental Ca: -5.7; OX1R antag-1: -2.7; TAAR1 antag: 60.8*; GPR7 antagonist: 11.3; OX1R antag-2: -11.7; TAAR1 agonist: 36.5; nonsel antag count: 23.2*; TAAR1 ant conf: 44.5; Ga16 ag counter: 12.8*; TAAR1 ag count: 17.6
